Experimental data reported in ChEMBL document CHEMBL2062403, “Disulfide prodrugs of albitiazolium (T3/SAR97276): synthesis and biological activities” (J Med Chem, 2012).

What was measured:
Plasmodium falciparum = assay: Antiplasmodial activity against Plasmodium falciparum assessed as inhibition of [3H]hypoxanthine incorporation after 48 hrs; format: functional, organism-based
In short: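 P. falciparum Nigerian strain blood stages, modified Desjardins microtiter test; drug contact one parasite cycle (48 h); growth read as [³H]hypoxanthine incorporation into nucleic acids; IC50 = concentration giving 50% growth inhibition.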

[1] = tested on: Plasmodium vinckei petteri; assay: Antimalarial activity against Plasmodium vinckei petteri 279BY infected in ip dosed Swiss mouse assessed as reduction in parasitemia administered QD for 4 days measured on day 5; format: functional
In short: (§1)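 P. vinckei-infected mice, 4-day suppressive test, dosing once daily for 4 days by ip or oral route; vehicle DMSO for both routes except some compounds given in 0.9% NaCl (ip) or water (po); ED50 = dose inhibiting in vivo parasite growth by 50%.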

[2] = tested on: Plasmodium vinckei petteri; assay: Antimalarial activity against Plasmodium vinckei petteri 279BY infected in po dosed Swiss mouse assessed as reduction in parasitemia administered QD for 4 days measured on day 5; format: functional; in short: as §1
[3] = tested on: Plasmodium vinckei petteri; assay: Ratio of ED50 for Plasmodium vinckei petteri 279BY infected in […] dosed Swiss mouse; format: functional
[4] = Aqueous solubility of the compound; format: physicochemical; conditions: water
Mus musculus [5] = assay: Prodrug conversion in ip dosed Swiss mouse assessed as albitiazolium bromide formation administered QD for 4 days; format: ADME, organism-based; conditions: in vivo, 96 h
Mus musculus [6] = assay: Prodrug conversion in po dosed Swiss mouse assessed as albitiazolium bromide formation administered QD for 4 days; format: ADME, organism-based; conditions: in vivo, 96 h

SMILES: C/C1=C(\CCOC(=O)[C@@H](N)CCCCN)SS/C(CCOC(=O)[C@@H](N)CCCCN)=C(/C)N(C=O)CCCCCCCCCCCCN1C=O.Cl.Cl
- IC50 (Plasmodium falciparum): 130 nM
- ED50 [1]: 0.9 mg/kg
- ED50 [2]: 50 mg/kg
- Ratio ED50 [3]: 1.8
- solubility [4]: 27 mg/mL
- Drug metabolism (Mus musculus [5]): Active

SMILES: C/C(=C(\CCOP(=O)([O-])[O-])SSCc1ccccc1)N(C=O)CCCCCCCCCCCCN(C=O)/C(C)=C(/CCOP(=O)([O-])[O-])SSCc1ccccc1.[Li+].[Li+].[Li+].[Li+]
- IC50 (Plasmodium falciparum): 4400 nM
- ED50 [1]: 3 mg/kg
- ED50 [2]: > 90 mg/kg
- Drug metabolism (Mus musculus [5]): Active

SMILES: CCSS/C(CCOP(=O)([O-])[O-])=C(/C)N(C=O)CCCCCCCCCCCCN(C=O)/C(C)=C(/CCOP(=O)([O-])[O-])SSCC.[Li+].[Li+].[Li+].[Li+]
- IC50 (Plasmodium falciparum): 5700 nM
- ED50 [1]: 1.1 mg/kg
- ED50 [2]: 60 mg/kg
- Ratio ED50 [3]: 1.8
- Drug metabolism (Mus musculus [5]): Active

SMILES: CCOP(=O)(OCC)OCC/C(SSCC)=C(\C)N(C=O)CCCCCCCCCCCCN(C=O)/C(C)=C(/CCOP(=O)(OCC)OCC)SSCC
- IC50 (Plasmodium falciparum): 61.7 nM
- ED50 [1]: > 1 mg/kg
- ED50 [2]: > 90 mg/kg

SMILES: C/C1=C(\CCOC(=O)[C@@H](N)C(C)C)SS/C(CCOC(=O)[C@@H](N)C(C)C)=C(/C)N(C=O)CCCCCCCCCCCCN1C=O.Cl
- IC50 (Plasmodium falciparum): 590 nM
- ED50 [1]: 1 mg/kg
- ED50 [2]: 37 mg/kg
- Ratio ED50 [3]: 4.1
- Drug metabolism (Mus musculus [5]): Active

SMILES: C/C1=C(\CCO)SS/C(CCO)=C(/C)N(C=O)CCCCCCCCCCCCN1C=O
- IC50 (Plasmodium falciparum): 65 nM
- ED50 [1]: 0.9 mg/kg
- ED50 [2]: 22 mg/kg
- Drug metabolism (Mus musculus [5]): Active

SMILES: CCCSS/C(CCO)=C(/C)N(C=O)CCCCCCCCCCCCN(C=O)/C(C)=C(/CCO)SSCCC
- IC50 (Plasmodium falciparum): 1.3 nM
- ED50 [1]: 0.5 mg/kg
- ED50 [2]: > 54 mg/kg
- Drug metabolism (Mus musculus [5]): Active

SMILES: C/C(=C(\CCO)SSCc1ccccc1)N(C=O)CCCCCCCCCCCCN(C=O)/C(C)=C(/CCO)SSCc1ccccc1
- IC50 (Plasmodium falciparum): 14.4 nM
- ED50 [1]: 1.3 mg/kg
- ED50 [2]: 80 mg/kg
- Ratio ED50 [3]: 1.6
- Drug metabolism (Mus musculus [5]): Active

SMILES: CSS/C(CCO)=C(/C)N(C=O)CCCCCCCCCCCCN(C=O)/C(C)=C(/CCO)SSC
- IC50 (Plasmodium falciparum): 6 nM
- ED50 [1]: 0.4 mg/kg
- ED50 [2]: 15 mg/kg
- Ratio ED50 [3]: 2.7
- Drug metabolism (Mus musculus [5]): Active
- Drug metabolism (Mus musculus [6]): Active

SMILES: CCN(CC)CCCC(C)Nc1ccnc2cc(Cl)ccc12 (centres undefined) [CHLOROQUINE]
- ED50 [1]: 1.1 mg/kg
- ED50 [2]: 3.4 mg/kg

SMILES: CSS/C(CCOC(=O)[C@@H](N)CCCCN)=C(/C)N(C=O)CCCCCCCCCCCCN(C=O)/C(C)=C(/CCOC(=O)[C@@H](N)CCCCN)SSC.Cl.Cl
- IC50 (Plasmodium falciparum): 120 nM
- ED50 [1]: 1 mg/kg
- ED50 [2]: 44 mg/kg
- Ratio ED50 [3]: 2.3
- solubility [4]: 27 mg/mL
- Drug metabolism (Mus musculus [5]): Active

SMILES: Cc1c(CCOP(=O)(O)O)sc[n+]1CCCCCCCCCCCC[n+]1csc(CCOP(=O)(O)O)c1C
- IC50 (Plasmodium falciparum): 6.65 nM
- ED50 [1]: 0.34 mg/kg
- ED50 [2]: 34 mg/kg
- Ratio ED50 [3]: 1

SMILES: CCSS/C(CCO)=C(/C)N(C=O)CCCCCCCCCCCCN(C=O)/C(C)=C(/CCO)SSCC
- IC50 (Plasmodium falciparum): 5.4 nM
- ED50 [1]: 1.1 mg/kg
- ED50 [2]: 44 mg/kg
- Ratio ED50 [3]: 2.5
- Drug metabolism (Mus musculus [5]): Active

SMILES: CSS/C(CCOC(=O)[C@@H](N)C(C)C)=C(/C)N(C=O)CCCCCCCCCCCCN(C=O)/C(C)=C(/CCOC(=O)[C@@H](N)C(C)C)SSC.Cl
- IC50 (Plasmodium falciparum): 160 nM
- ED50 [1]: 1 mg/kg
- ED50 [2]: 58 mg/kg
- Ratio ED50 [3]: 1.7
- Drug metabolism (Mus musculus [5]): Active

SMILES: Cc1c(CCO)sc[n+]1CCCCCCCCCCCC[n+]1csc(CCO)c1C.[Br-].[Br-] [ALBITIAZOLIUM BROMIDE]
- ED50 [1]: 0.2 mg/kg
- ED50 [2]: 13 mg/kg
- Ratio ED50 [3]: 1.5

SMILES: C/C(=C(\CCOP1(=O)OCc2ccccc2O1)SSCc1ccccc1)N(C=O)CCCCCCCCCCCCN(C=O)/C(C)=C(/CCOP1(=O)OCc2ccccc2O1)SSCc1ccccc1 (centres undefined)
- IC50 (Plasmodium falciparum): 865 nM
- ED50 [1]: > 5 mg/kg
- ED50 [2]: > 90 mg/kg

SMILES: CCSS/C(CCOP1(=O)OCc2ccccc2O1)=C(/C)N(C=O)CCCCCCCCCCCCN(C=O)/C(C)=C(/CCOP1(=O)OCc2ccccc2O1)SSCC (centres undefined)
- IC50 (Plasmodium falciparum): 520 nM
- ED50 [1]: 5 mg/kg
- ED50 [2]: > 90 mg/kg
- Drug metabolism (Mus musculus [5]): Active

SMILES: CC(=O)OCC/C1=C(\C)N(C=O)CCCCCCCCCCCCN(C=O)/C(C)=C(/CCOC(C)=O)SS1
- IC50 (Plasmodium falciparum): 24 nM
- ED50 [1]: 1 mg/kg
- ED50 [2]: 7.3 mg/kg
- Ratio ED50 [3]: 13.7
- Drug metabolism (Mus musculus [5]): Active
